Source: article PMC8535816 (Science Advances, 2021)
Positions of bridges follow the written chain, without caps; N, C: chain ends. No end group written: not given here. *: point of attachment. Biotin = O=C1N[C@H]2[C@H](CS[C@H]2CCCCC(=O)*)N1; Ahx = NCCCCCC(=O)O

How the values were obtained:
[1] = OCN level in CC and SC after ICV delivery into OCN^−/− mice; format: in vivo, mouse; settings: ICV infusion 100 ng/day for 10 days, n = 5
[2] = test system: OCN^−/− mice; assay: ICV delivery of OCN into OCN^−/− mice: OPC/OL numbers and myelin proteins; format: in vivo, mouse; settings: ICV 100 ng/day for 10 days
Procedure, shortened: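 OCN−/− mice received synthesized mouse OCN at 100 ng/day, or PBS, by ICV infusion for 10 days. For proliferation, BrdU at 100 μg/g was given i.p. 2 days before sacrifice, and sections were co-stained for BrdU/PDGFRα. For differentiation, BrdU at 200 μg/g was pulsed for four consecutive days from the start of treatment, with BrdU/CC1 co-staining at the end. Positive cells were counted per 0.25 mm2 in CC.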

[3] = molecular target: human GPR37 overexpressed on HEK293-based cells (human) (UniProt O15354); assay: saturation binding of biotinylated ligand to transfected cells
[4] = molecular target: T1, human GPR37 (Homo sapiens, UniProt O15354); assay: cAMP production, GPR37-transfected HEK293 cells; format: cell-based; settings: forskolin and/or OCN 30 min, cAMP-Glo Max
T1 sequence (O15354 27-613): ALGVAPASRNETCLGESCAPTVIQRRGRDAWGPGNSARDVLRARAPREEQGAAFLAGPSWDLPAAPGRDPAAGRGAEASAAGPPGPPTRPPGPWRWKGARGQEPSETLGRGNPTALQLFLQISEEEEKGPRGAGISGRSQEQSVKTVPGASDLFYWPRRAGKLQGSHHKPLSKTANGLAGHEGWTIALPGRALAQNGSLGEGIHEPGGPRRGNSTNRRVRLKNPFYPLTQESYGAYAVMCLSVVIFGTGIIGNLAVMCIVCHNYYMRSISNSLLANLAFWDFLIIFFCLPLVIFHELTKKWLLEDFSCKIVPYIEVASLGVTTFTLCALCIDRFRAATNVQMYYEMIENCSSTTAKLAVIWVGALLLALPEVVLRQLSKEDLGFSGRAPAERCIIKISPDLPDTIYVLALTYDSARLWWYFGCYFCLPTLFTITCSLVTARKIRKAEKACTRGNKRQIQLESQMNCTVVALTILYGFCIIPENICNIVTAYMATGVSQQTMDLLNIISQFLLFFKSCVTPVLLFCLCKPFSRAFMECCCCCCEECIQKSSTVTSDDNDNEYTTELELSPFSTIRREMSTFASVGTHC
Procedure, shortened: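 HEK293 cells were transfected with human GPR37 for 48 h, then seeded on poly-L-lysine-coated plates. They were exposed to forskolin and/or graded OCN for 30 min. cAMP was measured by luminescent cAMP-Glo Max assay. At least four experiments, each in triplicate.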

[5] = test system: OCN^−/− mice; assay: Hot plate test; format: in vivo; settings: mouse OCN 50 ng/g i.p. for 10 days, hot plate 53°C, n ≥ 6
Procedure, shortened: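 Mice aged 8 weeks were placed on a hot plate held at 53°C. Latency was scored as the time to lick or flick a hind paw, or to jump. The plate temperature was calibrated to give a withdrawal response within 10 to 15 s in control mice. OCN−/− mice received synthesized mouse OCN at 50 ng/g body weight i.p. for 10 days before testing.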

[6] = test system: WT mice; assay: ICV delivery of OCN into WT mice: myelin PLP1 and MBP; format: in vivo, mouse; settings: ICV 100 ng/day for 10 days, n ≥ 6
Procedure, shortened: (§1)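 Synthesized mouse OCN at 100 ng/day, or PBS, was infused ICV for 10 days before analysis. Tissue protein was extracted in RIPA buffer with protease inhibitors and quantified by BCA. Then 30 to 50 μg was run on SDS-PAGE and blotted. Blots were blocked in 5% milk for 1 h, incubated with primary antibody overnight at 4°C, then with HRP-secondary for 1 h at room temperature.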

[7] = test system: GPR37^−/− mice; assay: ICV delivery of OCN into GPR37^−/− mice: myelin PLP1 and MBP; format: in vivo, mouse; settings: ICV 100 ng/day for 10 days, n ≥ 6
Procedure, shortened: as §1

[8] = molecular target: T1, human GPR37; assay: ERK phosphorylation; format: cell-based; settings: OCN 20 nM; GPR37-transfected HEK293 cells; immunoblot
Procedure, shortened: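 Human GPR37 introduced into HEK293 cells by calcium-phosphate transfection, then exposed to OCN 20 nM. Lysates made in RIPA buffer with protease inhibitors and assayed by BCA. 30–50 μg protein run on SDS-PAGE and blotted to PVDF or nitrocellulose. Blocked in 5% milk for 1 h, primary antibody overnight at 4°C, HRP secondary for 1 h at room temperature.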

[9] = test system: OLs from GPR37^−/− mice; assay: MBP expression in primary OLs from GPR37^−/− mice; format: cell-based, mouse; settings: OPC from GPR37^−/− mice induced with T3; n = 3 independent experiments
Procedure, shortened: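 Primary OPCs were isolated from P7–P8 GPR37−/− mouse pups. They were differentiated into mature OLs with T3 and CNTF, then treated with the test compound. OPC purity and OL induction were checked with specific markers.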

[10] = test system: primary rat OLs; assay: Myrf expression in primary rat OLs; format: cell-based; settings: n = 3 independent experiments
Procedure, shortened: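 OPCs came from forebrains of P1–P2 Sprague-Dawley rats. Mixed glia were grown up to 12 days on poly-L-lysine, and microglia were removed by shaking at 200 rpm. OPCs were transduced with lentiviral shRNA against GPR37, then differentiated with CNTF and T3 for 48 h. The resulting OLs were treated with the test compound in differentiation medium for 48 h before analysis.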

[11] = test system: primary rat OLs; assay: cAMP production in primary rat OLs; format: cell-based
Procedure, shortened: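 Rat OPCs were transduced with lentiviral shRNA against GPR37 and kept with CNTF and T3 for 48 h. They were then plated at 1 × 10^4/well on poly-L-lysine. Cells received forskolin plus the test compound at the indicated concentrations for 30 min. Intracellular cAMP was measured by cAMP-Glo Max luminescence to give concentration-response curves. Runs were repeated at least four times, each in triplicate.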

[12] = test system: primary rat OLs; assay: Myelin PLP1 and MBP expression in primary rat OLs/OPCs in differentiation medium; format: cell-based; settings: n = 3 independent experiments
[13] = test system: human GPR37L1; assay: PRESTO-Tango β-arrestin recruitment, GPR37L1-transfected HTLA cells; format: cell-based; settings: cells expressing GPR37L1 (HTLA)
Procedure, shortened: (§2)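 HTLA cells (HEK293 carrying a tTA-luciferase reporter and β-arrestin2–TEV), kept under puromycin 2 μg/ml plus hygromycin B 100 μg/ml, expressing GPR37-Tango or GPR37L1-Tango. Seeded on poly-L-lysine; the next day given graded OCN concentrations in assay buffer for 24 h. Luciferase reagent (20-fold diluted) added for 15–20 min at 20–25°C; luminescence read as RLU. Concentration-response curves fitted.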

[14] = ref [15]–[18]; cited from earlier work
[15] = test system: neurons; settings: neurons (DRN, MRN, VTA, CA3); ref [16], [22], [51]; cited from earlier work
[16] = molecular target: T1, human GPR37; assay: PRESTO-Tango β-arrestin recruitment, GPR37-transfected HTLA cells; format: cell-based
Procedure, shortened: as §2

[17] = test system: primary rat OLs; assay: ERK phosphorylation; format: cell-based
[18] = test system: primary rat OPCs; assay: OPC proliferation; format: cell-based; settings: OCN 20 nM; EdU incorporation; n = 3 independent experiments
Procedure, shortened: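 Primary rat OPCs (P1–P2 Sprague-Dawley forebrain) were plated on poly-L-lysine at 1 × 10^4/well in 96-well plates. They were treated with the test compound at 20 nM before assessment. Proliferation was read by EdU incorporation with a commercial kit.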

[19] = test system: OLs derived from primary rat OPCs; assay: OL cell viability; format: cell-based; settings: OCN 0 to 50 nM, up to 72 hours; MTT; n = 3 independent experiments
Procedure, shortened: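 Rat OPCs were plated on poly-L-lysine at 1 × 10^4 per well in 96-well plates, in the presence of CNTF and T3. Cells were exposed to the test compound at 0 to 50 nM, or for up to 72 h. Viability was read with a commercial MTT kit.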

[20] = molecular target: T1, human GPR37; assay: Intracellular calcium; format: cell-based; settings: then OCN, GPR37-transfected HEK293-GCaMP6s cells
Procedure, shortened: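 HEK293 cells stably expressing GCaMP6s (made by lentiviral infection of HEK293T) were transfected with human GPR37 for 48 h. Medium was swapped for HBSS with Ca2+/Mg2+ and cells held at 37°C for 30 min. Pretreatment was anti-GPR37 antibody or pertussis toxin, then OCN 20 nM. GCaMP6s fluorescence was imaged at 1 s intervals.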

[21] = test system: human GPR37L1; assay: Saturation binding of biotinylated OCN, GPR37L1-transfected cells; settings: 2 hours at 37°C
Procedure, shortened: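 HEK293T cells were transfected with GPR37L1 and replated on poly-L-lysine at 36 h. After 24 h they received serial dilutions of biotinylated OCN in 0.5% BSA/Ca2+/Mg2+ PBS for 2 h at 37°C. Cells were then washed, fixed in 4% PFA, permeabilised with 0.3% Triton, given extra-avidin peroxidase for 30 min and TMB, and read at 450 nm. Nonspecific binding used 100 μM unlabelled OCN; specific binding was total minus nonspecific; Kd came from saturation curves.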

YLGASVPSPDPLEPTREQCELNPACDELSDQYGLKTAYKRIYGITI [mouse OCN]
OCN level in CC and SC [1]: significant increase
BrdU^+/CC1^+ differentiation OLs ([2]; CC of OCN^−/− mice): decreased
CC1^+ cells ([2]; CC of OCN^−/− mice): decreased
numbers of BrdU^+/PDGFRα^+ proliferative OPCs ([2]; CC of OCN^−/− mice): rarely affected
numbers of total PDGFRα^+ OPCs ([2]; OCN^−/− mice): rarely affected
expression of myelin PLP1 and MBP ([2]; white matter regions (CC, SC) of OCN^−/− mice, n = 6): decreased

biotinylated osteocalcin (OCN), species not stated (peptide)
Kd [3]: 14.1 nM

osteocalcin (YLGASVPSPDPLEPTREQCELNPACDELSDQYGLKTAYKRIYGITI; biotin (Biotin Protein Labeling Kit, Roche; sites not stated)) [OCN]
cAMP production [4]: significantly inhibited cAMP production
deficit of thermal sensitivity (paw lick latency) [5]: partially rescued
expression of myelin PLP1 and MBP in CC [6]: significant down-regulation
expression of myelin PLP1 and MBP in CC [7]: absent
ERK phosphorylation [8]: stimulated ERK phosphorylation
myelin MBP response to OCN, GPR37 absent [9]: unresponsive
down-regulation of Myrf by OCN with GPR37 knockdown ([10]; GPR37 shRNA, OCN 20 nM): abolished
expression of Myrf [10]: dose-dependently inhibited
OCN-induced inhibition of intracellular cAMP production with GPR37 silenced ([11]; GPR37 shRNA): substantially prevented
intracellular cAMP level ([11]; forskolin and OCN 30 min): reduction of the intracellular cAMP level
OCN's suppression of the MBP level with GPR37L1 silenced ([12]; primary rat OLs, GPR37L1 shRNA): unable to inhibit OCN’s suppression of the MBP level
expression of myelin PLP1 and MBP ([12]; primary rat OPCs in differentiation medium, immunoblot, immunostaining): dose-dependent reduction
luciferase responses (β-arrestin recruitment) [13]: failed to exert luciferase responses
ability of crossing the blood-brain barrier [14]: crossing the blood-brain barrier (BBB)
synthesis of monoamine neurotransmitters [15]: promote the synthesis of monoamine neurotransmitters
synthesis of γ-aminobutyric acid (GABA) [15]: reduce the synthesis of γ-aminobutyric acid (GABA)
luciferase activity (β-arrestin recruitment) [16]: dose-dependent increase
ERK phosphorylation ([17]; myelinating primary rat OLs): boost of ERK phosphorylation
OPC proliferation [18]: no effects
OL cell viability [19]: no effects

pertussis toxin [PTX, reference compound]
effect of pretreatment on OCN-caused reduction of the intracellular cAMP level ([11]; PTX pretreatment): blocked
effect of pretreatment on OCN-triggered increase of iCa^2+ [20]: abolished
effect of pretreatment on OCN-caused boost of ERK phosphorylation ([17]; PTX pretreatment, primary rat OLs): blocked

{Biotin-Ahx}-YLGASVPSPDPLEPTREQCELNPACDELSDQYGLKTAYKRIYGITI (disulfide 19-25; N-terminus assumed) [biotinylated OCN]
binding to GPR37L1 [21]: bound to GPR37 rather than GPR37L1
